Source: ChEMBL document CHEMBL1121866, “Synthesis of 5'-thymidinyl bis(1-aziridinyl)phosphinates as antineoplastic agents” (1981)

Columns and labels:
Type in all cases: functional
[1] = test system: Mus musculus; assay: Compound was evaluated for antitumor activity against L1210 leukemia in mice by NCI screener test at a dose of 200 mg/kg
Method in brief: (§1)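 Tested in mice bearing L1210 or P-388 leukemia in the National Cancer Institute screening program under NCI standard assay protocols. Read-out is survival as % T/C, treated versus control, at each dose level.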

[2] = test system: Mus musculus; assay: Compound was evaluated for antitumor activity against L1210 leukemia in mice by NCI screener test at a dose of 100 mg/kg; method in brief: as §1
[3] = test system: Mus musculus; assay: Compound was evaluated for antitumor activity against L1210 leukemia in mice by NCI screener test at a dose of 50 mg/kg; method in brief: as §1
[4] = test system: Mus musculus; assay: Compound was evaluated for antitumor activity against L1210 leukemia in mice by W screener test at a dose of 250 mg/kg
[5] = test system: Mus musculus; assay: Compound was evaluated for antitumor activity against L1210 leukemia in mice by W screener test at a dose of 500 mg/kg
Method in brief: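 L1210 leukemia in mice, run at Virginia Commonwealth University by G. L. Wampler at higher dose levels, following NCI standard assay guidelines. Activity is reported as survival % T/C.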

[6] = test system: Mus musculus; assay: Compound was evaluated for antitumor activity against P-388 leukemia in mice by NCI screener test at a dose of 100 mg/kg; method in brief: as §1
[7] = test system: Mus musculus; assay: Compound was evaluated for antitumor activity against P-388 leukemia in mice by NCI screener test at a dose of 200 mg/kg; method in brief: as §1
[8] = test system: Mus musculus; assay: Compound was evaluated for antitumor activity against P-388 leukemia in mice by NCI screener test at a dose of 25 mg/kg; method in brief: as §1
[9] = test system: Mus musculus; assay: Compound was evaluated for antitumor activity against P-388 leukemia in mice by NCI screener test at a dose of 50 mg/kg; method in brief: as §1

Row | SMILES | T/C [1] [%] | T/C [2] [%] | T/C [3] [%] | T/C [4] [%] | T/C [5] [%] | T/C [6] [%] | T/C [7] [%] | T/C [8] [%] | T/C [9] [%]
1 | Cc1cn([C@H]2C[C@H](O)[C@@H](CO[P+]([O-])(N3CC3(C)C)N3CC3(C)C)O2)c(=O)[nH]c1=O (stereo partly drawn) | 124 | 105 | 94 |  |  |  |  |  | 
2 | Cc1cn([C@H]2C[C@H](O)[C@@H](CO[P+]([O-])(N3CC3)N3CC3)O2)c(=O)[nH]c1=O | 94 | 100 | 107 |  |  |  |  |  | 
3 | CC(=O)O[C@H]1C[C@H](n2cc(C)c(=O)[nH]c2=O)O[C@@H]1CO[P+]([O-])(N1CC1)N1CC1 | 112 |  | 107 | 111 | 111 | 124 | 142 | 104 | 112
4 | CC(=O)O[C@H]1C[C@H](n2cc(C)c(=O)[nH]c2=O)O[C@@H]1CO[P+]([O-])(N1CC1(C)C)N1CC1(C)C (stereo partly drawn) | 123 | 112 | 110 | 125 | 137 | 141 | 154 | 110 | 138
